Compound activity from PubChem BioAssay.
Sampled rows, rich in hits. Any-hit rate of the full collection: about 3.9%.
SR-BI DiI-HDL act: activators of SR-BI mediated DiI-HDL uptake, primary screen, ldlA[mSR-BI] CHO cells, DiI fluorescence; hit rate 0.096% among 320,000; activation, % at 12.5 µM; AID 504775, 2011; 3 h; 100 = double the neutral-control signal;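 active = mean replicate activation of at least 60% and every replicate at or above 60%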;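 also: 0% = median plate neutral-control signal and 100% = twice that signal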
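Material: SR-BI-overexpressing, LDLR-lacking CHO cells | Dosing: Single compound concentration, delivered by pin transfer | Probe or stimulus: Labelled HDL, 10 µg/mL | Signal: Bottom-read cell fluorescence after medium removal, ex 550/em 595 nm | Schedule: 3 h, 37 °C | Evaluation: HDL uptake via cellular fluorescence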
AHR act: AHR activators, primary screen, cell-based, luminescence, luciferase reporter, human; AID 2796, 2010; hit rate 2.5% among 320,000; activation, % at 5 µM; Aryl hydrocarbon receptor (Homo sapiens), P35869; AHR-responsive luciferase reporter cells; in the data active = activation above about 47%;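 also: 0% = vehicle wells and 100% = reference agonist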
GAA850 FXN act: FXN promoter activators, primary screen, cell-based, luciferase luminescence, HEK293 lucGAA850. activation, % at 6 µM. HEK293 lucGAA850 FXN promoter luciferase reporter, 24 h; percent of 10 µM SAHA response. hit rate 0.56% among 360,000;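 active = activation above the average of all compounds screened plus 3 SD, cutoff fixed separately per campaign, cut at about 7.5% in these data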;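 also: 0% = DMSO wells and 100% = 10 µM SAHA wells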
ABCB6 inh MLPCN: ABCB6 transporter inhibitors, primary screen, K562-ABCB6 cells, flow cytometry, MLPCN library | fluorescence ratio to DMSO, % at 10 µM | AID 602162, 2011 | K562-ABCB6 porphyrin accumulation, 1 h; stronger effect = lower value | hit rate 0.19% among 360,000 | ATP-binding cassette sub-family B member 6 (Homo sapiens), Q9NP58;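 active = fluorescence ratio to DMSO below 75%, the collection mean minus 3 SD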;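 also: signal is porphyrin accumulated inside mitochondria; 100% equals median channel fluorescence of DMSO control wells; lower ratio means ABCB6 inhibition with less porphyrin fluorescence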
SR-BI HDL uptake: inhibitors of SR-BI mediated HDL lipid uptake, primary screen, ldlA[mSR-BI] cells, fluorescence, single point; Scavenger receptor class B member 1 (Mus musculus), Q61009; ldlA[mSR-BI] CHO cells, DiI-HDL uptake fluorescence, 3 h; AID 488896, 2010; inhibition, % at 12.5 µM; hit rate 0.96% among 320,000;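 active = mean replicate inhibition of at least 70% and a set share of replicates each scoring 70 or more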;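 also: 0% = median of neutral control wells and 100% = median of positive control wells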
Target sequence (Q61009 whole entry, looked up): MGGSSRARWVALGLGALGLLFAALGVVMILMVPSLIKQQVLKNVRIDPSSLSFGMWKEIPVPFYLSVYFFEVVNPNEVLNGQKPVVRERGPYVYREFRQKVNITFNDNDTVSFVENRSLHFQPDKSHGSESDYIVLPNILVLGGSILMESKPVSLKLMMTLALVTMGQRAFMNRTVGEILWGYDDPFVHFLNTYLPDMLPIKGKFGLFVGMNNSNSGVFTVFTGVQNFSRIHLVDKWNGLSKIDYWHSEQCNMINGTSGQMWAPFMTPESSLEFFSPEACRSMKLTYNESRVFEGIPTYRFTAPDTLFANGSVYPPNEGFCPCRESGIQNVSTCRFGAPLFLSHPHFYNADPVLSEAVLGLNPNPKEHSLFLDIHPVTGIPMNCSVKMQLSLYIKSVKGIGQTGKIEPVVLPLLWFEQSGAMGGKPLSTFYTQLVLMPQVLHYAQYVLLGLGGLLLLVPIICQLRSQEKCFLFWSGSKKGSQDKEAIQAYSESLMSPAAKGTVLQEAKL
HIF act: HIF pathway transcriptional activators, primary screen, cell-based, U2OS HRE-luciferase, luminescence | activation, % at 7.5 µM (by protocol) | U2OS HRE-luciferase reporter; normalized: DMSO 0%, desferrioxamine 100% | hit rate 0.32% among 300,000 | AID 1910, 2009;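 active = mean activation of at least 10% of the iron chelator positive control signal, with at least half of replicates also reaching 10%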
* marks the source's active call; other numbers are inactive results; ? = inconclusive; / = not tested or not shown.

SMILES | SR-BI DiI-HDL act | AHR act | GAA850 FXN act | ABCB6 inh MLPCN | SR-BI HDL uptake | HIF act
O=C(/C=C/c1ccco1)Nc1cccc(S(=O)(=O)N2CCOCC2)c1 | -32 | 50* | 1 | 99 | 32 | 5
NC(=O)CC1C(=O)N(c2ccccc2)C(=S)N1NC(=O)c1ccc(Br)cc1 (configuration not stated) | 18 | -1 | 4 | 92 | -18 | 2
CCCC(=O)NC(c1ccccc1OC)c1ccc2cccnc2c1O (configuration not stated) | 15 | 2 | -12 | 100 | -15 | 69*
COc1ccc(O)c(/C=N/NC(=O)c2cccc(N3CCCC3=O)c2)c1 | -89 | 4 | -2 | 96 | 89* | 7
COc1ccc2nc(NC(=O)C3CCCN(S(=O)(=O)c4cccs4)C3)sc2c1 (configuration not stated) | -42 | 71* | -1 | 103 | 42 | 0
COc1ccc(C=NNc2nc3ccccc3s2)cc1 | -14 | / | 0 | 94 | 14 | /
CCC1Nc2ccccc2-c2nnc(SC)nc2O1 (configuration not stated) | -1 | 9 | 2 | 95 | 1 | 0
O=C(NNC(=O)c1cccc2ccccc12)c1ccc(Cl)cc1 | -6 | / | 4 | 88 | 6 | /
COc1ccc(/C=C/C(=O)NCCSCc2ccco2)cc1OC | -39 | 8 | 1 | 102 | 39 | 57*
COc1ccccc1NC(=O)c1cc2ccccc2o/c1=N\O | -29 | 67* | 3 | 91 | 29 | 2
O=C(CSC1=NCCN1)Nc1ccccc1[N+](=O)[O-] | -72 | 7 | 1 | 88 | ? | 0
COc1cc(NC(N)=S)c(OC)cc1Cl | 9 | -1 | 1 | 91 | -9 | 0
c1ccc(N/N=C(\Cc2nc3ccccc3[nH]2)c2ccccc2)cc1 | -11 | 149* | 1 | 100 | 11 | 2
O=C(Nc1ccncc1)Nc1cccc(C(F)(F)F)c1 | 0 | 25 | -1 | 100 | 0 | 0
Cc1ccc(CNC(=O)c2ccccc2NC(=O)CN2CCN(C)CC2)cc1 | 0 | -2 | -2 | 97 | 0 | 0
Fc1ccc(NC(=S)Nc2cc(-c3ccccc3)[nH]n2)cc1Cl | -13 | 53* | 1 | 99 | 13 | 1
COc1cccc(/C=N/NC(=O)c2cc3c(OC)cccc3[nH]2)c1O | -103 | 1 | -6 | 100 | 103* | 5
COC(=O)C1=C2c3[nH]c4ccccc4c3CCN2C(=O)CC1 | -19 | 54* | -2 | 100 | 19 | 0
N#C/C(=C\c1ccc(OC(=O)c2ccc(Cl)s2)cc1)c1nc2ccccc2[nH]1 | 15 | 49* | 4 | 85 | -15 | 0
Cc1sc2ncnc(N3CCC(C(=O)NNC(=O)COc4ccc(Br)cc4)CC3)c2c1C | -81 | 5 | 1 | 90 | 81* | 1
CCOc1ccc(-c2csc(NC(=O)c3cccc(N4C(=O)CCC4=O)c3)n2)cc1 | -90 | -2 | 2 | 86 | 90* | 0
COc1ccc(Nc2ncnc3scc(-c4ccc(OC)cc4)c23)cc1 | -74 | 1 | -4 | 100 | ? | 2
c1ccc(-c2cn3nc4c(nc3n2)CCCC4)cc1 | 10 | 20 | 1 | 98 | -10 | -4
Cc1cccc(C(C(=O)NC2CCCC2)N(C(=O)c2csnn2)C2CC2)c1 (configuration not stated) | 1 | 3 | -1 | 95 | -1 | -28
Cc1ccc(NN2C(=O)C=CC2=O)cc1 | 36 | -4 | -1 | 93 | -36 | /
SMILES | SR-BI DiI-HDL act | AHR act | GAA850 FXN act | ABCB6 inh MLPCN | SR-BI HDL uptake | HIF act
O=C(c1ccccc1F)N(Cc1ccc(F)cc1)C1CCS(=O)(=O)C1 (configuration not stated) | -8 | -1 | 1 | 102 | 8 | 0
N#Cc1c(NC(=O)c2cnccn2)sc2c1CCCC2 | 25 | 69* | -1 | 97 | -25 | 6
Cc1ccc2c(c1)/C(=C/c1ccccc1F)C(=O)N2 | 5 | 68* | 5 | 103 | -5 | 1
CCC(=O)N(Cc1ccco1)c1nc(C(=O)Nc2ccc(Cl)cc2)c(C)s1 | -47 | 74* | 4 | 107 | 47 | 0
C=CCn1c(-c2sc3nc(C)cc(C)c3c2N)n[nH]c1=S | / | 100* | 4 | 97 | / | 0
O=C(c1ccc(NS(=O)(=O)c2cccc([N+](=O)[O-])c2)cc1)N1CCN(C(=O)c2ccco2)CC1 | 63* | -2 | 0 | 97 | -63 | /
Cc1ccn2cc(CNS(=O)(=O)c3cccs3)nc2c1 | / | 2 | 3 | 96 | / | 0
CC(/C=N/NC(=O)CSc1nc(C)cc(C)n1)=C\c1ccccc1 | 2 | 9 | -3 | 101 | -2 | -1
CC(C)COC(=O)C(C#N)c1nc2ccccc2nc1N1CCN(Cc2ccccc2)CC1 (configuration not stated) | -19 | 1 | 1 | 119 | 19 | 0
COc1cc([N+](=O)[O-])ccc1NC(=O)CSc1nc2ccccc2n1-c1ccccc1 | / | 61* | / | / | / | 1
CSc1nc(O)c(Nc2cccc(Cl)c2)c(=O)[nH]1 | 19 | 3 | 3 | 96 | -19 | -1
Cc1ccc(Nc2c([N+](=O)[O-])c(=O)n(C)c3ccccc23)cc1C | -71 | 11 | 4 | 99 | 71* | 0
CCCS(=O)(=O)NC(=O)C1(C)CCCN(C(=O)c2ccccc2OC(F)(F)F)C1 (configuration not stated) | / | / | 2 | 98 | / | /
Cc1ccsc1/C=N/n1c(-c2ccncc2)n[nH]c1=S | 8 | 13 | -3 | 102 | -8 | /
O=S(=O)(NC1CCN(Cc2ccccc2)CC1)c1cccc(S(=O)(=O)N2CCOCC2)c1 | 15 | -1 | 1 | 95 | -15 | 2
Cc1[nH]c2ccccc2c1C(=O)CSc1nc2cc(S(=O)(=O)N3CCCCC3)ccc2o1 | -34 | 15 | -3 | 69* | 34 | -1
COc1cc(/C=N/NC(=O)c2c(-c3ccccc3)noc2C)ccc1O | -4 | 3 | -1 | 109 | 4 | 0
Cn1c(=O)c([N+](=O)[O-])c(Cl)c2ccccc21 | 5 | / | 3 | 105 | -5 | 0
